Reference: publication PMC6097486 (International Journal of Biological Sciences, 2018)
Where no end group is shown, it is not given here.

How the values were obtained:
[1] = ref [10]; cited from earlier work
[2] = tested on: NSCLC; conditions: ref [7]-[9]; cited from earlier work
[3] = Gross toxicity and body weight in A549 xenograft nude mice; assay type: in vivo, BALB/cA nude mice; conditions: 5 mg/kg/day i.p., 28 days
Procedure, shortened: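 Female athymic nu/nu BALB/cA mice, 7 weeks old, SPF housing, received subcutaneous A549 cells (2 × 10^6 cells in 200 μL saline, mixed 1:1 with matrigel) into upper and lower back. Two days later, test compound in saline was given i.p. for 28 days; controls got the same volume of saline. Body weight was recorded weekly.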

[4] = tested on: FGFR1; assay: Competitive elution of phage clones by FGF2; assay type: binding; conditions: 2 µg/ml FGF2, RT 1 h, 450 nm
Procedure, shortened: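 Phage clones (2 × 10^11 pfu/well) and control vcsM13 phage incubated on FGFR1 at RT for 1 h. Competitive elution with FGF2 (2 µg/ml) at RT for 1 h. Detection with anti-M13 mAb (37°C, 1 h), then goat anti-mouse IgG-HRP (37°C, 30 min) and TMB substrate. Absorbance read at 450 nm.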

[5] = tested on: A549 cells; assay: Tube formation assay on matrigel, A549 cells; assay type: cell-based, human; conditions: FGF2 10 ng/ml alone, 6 h, versus control (###P < 0.001)
[6] = tested on: CAM; assay: Chick chorioallantoic membrane; assay type: in vivo; conditions: FGF2 10 ng/ml alone, 24 h
Procedure, shortened: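 Test peptide applied with FGF2 (10 ng/ml) onto the CAM surface on day 8 of egg incubation. Incubation continued for 24 h, then the CAM surface was photographed to assess angiogenesis.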

[7] = tested on: FGFR1-ERK1/2 MAPK signaling pathway; assay: FGFR1-ERK1/2 MAPK signaling activation by FGF2; assay type: cell-based, human; conditions: stimulation with FGF2; A549 and NCI-H460 cells
Procedure, shortened: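 A549 and NCI-H460 cells (FGFR1-high human NSCLC) grown in DMEM/high glucose with 10% FBS at 37°C, 5% CO₂. Treatment 2 h; FGFR1 inhibitor PD173074 (100 nM) as positive control. Lysate protein (30 µg) run on 10% SDS-PAGE, transferred to PVDF, blocked in 8% nonfat milk/TBST. Probed for pFGFR1 and pERK1/2 (1:1000), normalised to β-actin.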

[8] = target: T1, human FGFR1 protein (human, UniProt P11362 22-376); assay: SPR
T1 sequence (looked up): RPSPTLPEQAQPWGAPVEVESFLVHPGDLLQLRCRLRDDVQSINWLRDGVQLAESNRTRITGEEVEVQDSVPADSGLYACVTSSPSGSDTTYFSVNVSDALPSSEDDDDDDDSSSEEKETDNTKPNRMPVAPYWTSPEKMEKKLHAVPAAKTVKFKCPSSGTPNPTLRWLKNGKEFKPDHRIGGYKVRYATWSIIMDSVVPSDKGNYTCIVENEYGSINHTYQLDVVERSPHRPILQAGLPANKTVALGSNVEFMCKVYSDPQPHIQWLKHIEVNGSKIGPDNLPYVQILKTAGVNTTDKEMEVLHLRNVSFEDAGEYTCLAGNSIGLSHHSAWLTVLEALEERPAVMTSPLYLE

Cc1c[nH]c(/C=C2\C(=O)Nc3ccccc32)c1CCC(=O)O [SU5402]
toxicity / clinical progress [1]: failed to enter phase II clinical trials due to their high toxicities
growth of NSCLC [2]: suppress the growth of NSCLC

FHDAWPNLSKSS [R1-P2]
toxicity observed ([3]; n = 5): no remarkable toxicity observed
abnormal gross phenotypes including weight loss ([3]; n = 5, body weight recorded weekly): no signs of abnormal gross phenotypes including weight loss

FGF2: Specific ligand of FGFR1 (PeproTech)
elution efficiency for the phage clones [4]: high elution efficiency
tube formation [5]: significantly induce tube formation
angiogenesis [6]: significantly induce angiogenesis
activation of FGFR1-ERK1/2 MAPK signaling pathway [7]: evident

CCN(CC)CCCCNc1ncc2cc(-c3cc(OC)cc(OC)c3)c(NC(=O)NC(C)(C)C)nc2n1 [PD173074]
toxicity / clinical progress [1]: failed to enter phase II clinical trials due to their high toxicities
growth of NSCLC [2]: suppress the growth of NSCLC

COc1cc(OC)cc(-c2cc3cnc(N)nc3nc2NC(=O)NC(C)(C)C)c1 [PD166866]
growth of NSCLC [2]: suppress the growth of NSCLC

FHDAWPNLSKSS [peptide R1-P2]
Kd [8]: ~154 nM
